CSN inh – blocks human CSN-mediated cullin deneddylation | Purified CSN, SCF-Nedd8-OG deneddylation, fluorescence polarization | inhibition, % at 12.5 µM | 360,000 compounds, 0.38% hits | AID 651999;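 active = pattern-corrected inhibition above about 35%, with an unprinted fluorescence ratio check between 0.5 and 1.5, limit read from the data, passing the limit was not always enough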
Target sequence (Q92905 whole entry, looked up, one chain of several): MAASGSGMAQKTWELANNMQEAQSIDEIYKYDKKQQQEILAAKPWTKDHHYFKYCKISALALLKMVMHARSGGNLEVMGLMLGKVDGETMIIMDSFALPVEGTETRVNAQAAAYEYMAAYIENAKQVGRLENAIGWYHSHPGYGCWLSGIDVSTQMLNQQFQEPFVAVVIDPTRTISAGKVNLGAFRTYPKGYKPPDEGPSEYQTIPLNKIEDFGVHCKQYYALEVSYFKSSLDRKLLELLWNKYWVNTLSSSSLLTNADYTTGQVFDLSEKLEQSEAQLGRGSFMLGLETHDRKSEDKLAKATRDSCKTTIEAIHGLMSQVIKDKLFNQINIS
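Assay system: HEK293T-derived human Csn5 enzyme; quantity: 0.24 nM enzyme; medium: Tris/NaCl/DTT buffer, pH 7.5; also added: substrate SCFSkp2-Nedd8OG, 10 nM; doses: 12.5 µM compound; schedule: 90 min reaction at room temperature; signal: FP; read-out: % inhibition of substrate cleavage by Csn5; benchmarks: substrate-only high control, full reaction low control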
TPT1 inhibitor – inhibitors of Candida albicans tRNA 2'-phosphotransferase TPT1; recombinant caTPT1, FP RNA substrate dephosphorylation; inhibition, % at 5 µM; 300,000 compounds, 0.81% hits; AID 1962;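 active = inhibition above the mean of all tested compounds plus 3 SD, set per screening campaign, cut at about 24% in these data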
PKA-R2B activ – PKA-R2B complex activation. activation, % at 11.4 µM. 340,000 compounds, 0.079% hits. P22694+P31323. PKA-R2B holoenzyme dissociation, Cy5-IP20 fluorescence polarization; R2B truncated from residue 108, S112A mutant; 0% DMSO only, 100% 113 µM cGMP;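 active = activation above a cutoff set at the mean over all compounds plus 3 SD, cut at about 18% in these data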;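 also: higher means more holoenzyme dissociation and a rise in polarization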
HNF4A DNA FP – change in binding of human HNF4 alpha to DNA | activity change, % at 10 µM | 360,000 compounds, 0.3% hits | P41235 | HNF4a-FITC DNA binding, fluorescence polarization, 1 h; in the data active = activity change above about 30%, passing the limit was not always enough
PKA-R1A activ – activates the PKA-R1A holoenzyme complex; PKA-R1A dissociation, Cy5-IP20 fluorescence polarization; scaled: DMSO 0%, 113 µM cGMP 100%; activation, % at 11.4 µM; 340,000 compounds, 0.083% hits;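 active = percent activation above the mean of all tested compounds plus 3 SD, cut at about 19% in these data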;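 also: higher means more PKAc released from R1A so a rise in polarization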
Rpn11 inh – blocks the human proteasome subunit Rpn11. O00487. human 26S proteasome, Ub4-pepOG fluorescence polarization; 20S core pre-blocked with epoxomicin. calls only at 20 µM. 360,000 compounds, 0.59% hits. AID 588493;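 active = inhibition at 20 µM, scaled to each plate's controls, above about 33%, limit read from the data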
Target sequence (O00487 whole entry, looked up): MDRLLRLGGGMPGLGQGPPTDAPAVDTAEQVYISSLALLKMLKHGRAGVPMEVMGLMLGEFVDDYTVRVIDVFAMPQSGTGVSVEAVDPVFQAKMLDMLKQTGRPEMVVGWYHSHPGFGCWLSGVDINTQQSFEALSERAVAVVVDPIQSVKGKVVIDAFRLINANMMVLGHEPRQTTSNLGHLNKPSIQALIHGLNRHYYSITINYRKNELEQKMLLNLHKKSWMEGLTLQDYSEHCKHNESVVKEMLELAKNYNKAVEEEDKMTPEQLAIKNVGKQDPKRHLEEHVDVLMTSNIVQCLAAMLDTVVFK
Large screens that a line does not name were inactive. The list is not random: actives were taken first. Their share in the collection is about 1.6%.

N#CC1=C(c2ccc(-c3ccccc3)cc2)COC1=O	Rpn11 inh active
Cc1ccc(-n2c(SCC(=O)NCC3CCCO3)nc3ccccc3c2=O)cc1 (stereo unspecified)	none (no result: TPT1 inhibitor)
CCOc1ccc(-c2c(C#N)c(N)nc3sc(C(=O)c4ccccc4)c(N)c23)cc1	HNF4A DNA FP 39.9
Cc1ccc(CN2C(=O)C(CC(C)C)Nc3ncnc(N4CCCCC4)c32)cc1 (stereo unspecified)	CSN inh 77.8 (no result: TPT1 inhibitor, PKA-R2B activ, PKA-R1A activ)
CN(C)c1ccc(C=c2c3ccccc3n3c2cc(-c2ccccc2)[n+]3C)cc1	HNF4A DNA FP 74, Rpn11 inh active (no result: TPT1 inhibitor)
COc1cc(CNC(C)(C)CO)ccc1OCC(=O)Nc1ccc(Br)cc1	none
CCOC(=O)C(C)Sc1ncc(-c2ccc(Cl)cc2)cn1 (stereo unspecified)	HNF4A DNA FP 72.9
O=C(/C=C1\OCc2ccccc21)c1ccccc1	none (no result: TPT1 inhibitor, PKA-R2B activ, PKA-R1A activ, Rpn11 inh)
CCn1c(SCC(=O)Nc2nccs2)nnc1-c1cc2cccc(OC)c2o1	none (no result: TPT1 inhibitor)
O=C(O)c1ccc(Nc2ccc([N+](=O)[O-])c3nonc23)cc1	none (no result: TPT1 inhibitor)
Oc1ccccc1N=Cc1c(O)ccc2ccccc12	none (not shown: TPT1 inhibitor, Rpn11 inh)
COC(=O)c1c(C)[nH]c(O)c1C=Nc1ccc(C(C)C)cc1	CSN inh 53.2
COc1ccc(OC)c(NC(=O)CSc2nc3n[nH]c(C)c3c(=N)n2-c2cccc(Cl)c2C)c1	none
Cc1ccc(N(C(=O)c2ccco2)C(C(=O)NC2CCCC2)c2cccnc2)cc1 (stereo unspecified)	none
Cc1csc(Sc2ccc([N+](=O)[O-])cc2C(=O)OCC(=O)NC2CCCC(C)C2C)n1 (stereo unspecified)	none
CCOc1ccc(-c2nn(-c3ccccc3)cc2/C=C2\SC(N)=NC2=O)cc1C	HNF4A DNA FP 57.1
CN(CCO)C(=O)c1nc[nH]c1C(=O)N1CCN(C(=O)OC(C)(C)C)CC1	none (no result: TPT1 inhibitor)
CCc1ccccc1NCC(=O)Nc1ccc(Cl)c(C(F)(F)F)c1	none
Cc1cccc(C)c1NC(=O)C(C)Sc1nnc(C)n1CC1CCCO1 (stereo unspecified)	none (no result: TPT1 inhibitor)
CC(=Cc1ccccc1)C=C1SC(=S)N(CCCC(=O)Nc2ccc(C(=O)O)cc2)C1=O	none (no result: TPT1 inhibitor, PKA-R2B activ, PKA-R1A activ)
CCN(CC)S(=O)(=O)c1cccc2cc(C(=O)O)c(O)cc12	none
Cc1[nH]n(-c2ccccc2)c(=O)c1/C=N\NC(=O)C1COc2ccccc2O1 (stereo unspecified)	none
CC(=O)C1=C(C)N=c2s/c(=C/c3ccc4c(c3)OCO4)c(=O)n2C1c1ccc(N(C)C)cc1 (stereo unspecified)	CSN inh 42.0, HNF4A DNA FP 78.1 (not shown: TPT1 inhibitor, Rpn11 inh)
Cc1ccc(C2=C/C(=C/c3cccs3)C(=O)O2)cc1	CSN inh 48.9 (not shown: Rpn11 inh)
COc1ccc(NC(=O)CSc2nc3n[nH]c(C)c3c(=N)n2-c2ccc(Cl)c(C)c2)cc1OC	CSN inh 36.2
OCCCc1nc2n(n1)C(c1ccccc1Cl)C=C(c1cccs1)N2 (stereo unspecified)	TPT1 inhibitor 24.2
Cc1c(Cl)cccc1NC(=S)Nc1ccc2[nH]c(=O)[nH]c2c1	HNF4A DNA FP 38.9
Cc1ccc(C(=O)N2CCOCC2)cc1[N+](=O)[O-]	none
Cc1cccc(Oc2cc([N+](=O)[O-])cc3c2C(=O)Nc2ccccc2O3)c1	CSN inh 38.7 (not shown: Rpn11 inh)
c1ccc2oc(-c3ccc(Nc4nc(N5CCOCC5)nc(N5CCOCC5)n4)cc3)nc2c1	none (no result: TPT1 inhibitor)
O=C(COc1ccc(Cl)cc1)NCCNC(=O)c1ccccn1	HNF4A DNA FP 55
Cc1c(C(=O)N/N=C/c2cccnc2)sc(N)c1C#N	none (no result: TPT1 inhibitor)
O=C(NCc1ccccc1)c1onc(CSc2ccc(Cl)cc2)c1C(=O)NCc1ccccc1	none
COc1cccc(C2CC(c3ccccc3)=NN2S(=O)(=O)c2ccc(C)cc2)c1OC (stereo unspecified)	CSN inh 76 (not shown: Rpn11 inh)
O=C(Nc1ccc(-c2ccc3nncn3n2)cc1)c1ccc(Br)o1	CSN inh 64
CCOC(=O)[C@]12CCC=C1N(Cc1ccco1)C(=O)[C@H](CC(=O)NCCCN1CCCC1=O)C2	none (no result: TPT1 inhibitor, PKA-R2B activ, PKA-R1A activ, Rpn11 inh)
COc1ccc2c(Cl)c(C(=O)N/N=C/c3ccc4c(c3)OCO4)sc2c1	none
COc1cc(C2c3c([nH]c(=O)[nH]c3=O)Nc3ccc4ccccc4c32)cc(OC)c1OC (stereo unspecified)	CSN inh 66
CCOc1ccc(Nc2nc(N)c3ccccc3n2)cc1	HNF4A DNA FP 60 (no result: TPT1 inhibitor)
COc1ccc(/C=N/Nc2ncc(Br)cn2)c(OC)c1	CSN inh 62 (not shown: Rpn11 inh)
COc1ccccc1Nc1nn2c(=O)c3ccc(C(=O)N4CCCCC4)cc3nc2s1	none
COc1ccc(N(CC(=O)NCCSc2ccccn2)S(=O)(=O)c2ccc(C)cc2)cc1OC	none
C=CCN1CC(C(=O)N2CCC(Cc3ccc(Cl)cc3)(C(=O)OCC)CC2)CC1=O (stereo unspecified)	HNF4A DNA FP 35.9
Cc1nnc(-c2cnn(C)c2N)n1CCCN(C)C	none
O=C1c2cccc3cccc(c23)C(=O)N1c1nccs1	none
CC(C)NC(=O)Nc1ccc2c(c1)C(=O)N([C@H](C)CO)C[C@H](C)[C@@H](CN(C)S(=O)(=O)c1ccc(F)cc1)O2	none (no result: TPT1 inhibitor)
COc1ccc(N(CC(=O)NCCSC2CCCCC2)S(=O)(=O)c2ccccc2)cc1OC	none
COc1cc(CNC(=O)c2cc(-c3ccc(F)cc3C)n[nH]2)cc(OC)c1	none (no result: TPT1 inhibitor, PKA-R2B activ, PKA-R1A activ)
O=C(Nc1ccccc1)c1oc2ccccc2c1NC(=O)C1CC1	HNF4A DNA FP 61.2
NNc1nc2c(-c3cccc(C(F)(F)F)c3)nnn2c2ccccc12	HNF4A DNA FP 36 (not shown: TPT1 inhibitor, Rpn11 inh)
Cc1ccc2nc(/C(C#N)=C\c3cc(C)n(-c4cccc([N+](=O)[O-])c4)c3C)[nH]c2c1	none
O=C1/C(=C/c2ccc(O)cc2)COc2ccccc21	CSN inh 89
COc1cc(NS(=O)(=O)c2ccc(Br)cc2)c(OC)cc1NC(=O)c1ccco1	HNF4A DNA FP 68.0 (not shown: Rpn11 inh)
CC(C)CC(=O)N1CCC(O)(CS(=O)(=O)c2ccc(Cl)c(Cl)c2)CC1	none
Nc1cc2nsnc2cc1Br	CSN inh 39
O=C(NCc1cc(C(F)(F)F)ccc1Cl)c1cccc2c1C(=O)c1ccc(N3CCCCC3)cc1S2(=O)=O	CSN inh 55 (not shown: TPT1 inhibitor, Rpn11 inh)
COC(=O)c1c(/N=C/NOCc2ccc(Cl)cc2)sc2c1CCN(c1ncc(C(F)(F)F)cc1Cl)C2	CSN inh 36.7
Cc1nc(SCc2ccc(Cl)c(Cl)c2)n[nH]1	HNF4A DNA FP 117.8 (no result: TPT1 inhibitor)
CCOC(=O)Cn1c(-c2ccc(OC)cc2)c(-c2ccc(OC)cc2)nnc1=O	HNF4A DNA FP 33
COC(=O)c1c(C)[nH]c(O)c1C=Nc1ccc(Oc2ccccc2)cc1	CSN inh 89.6
